In ChEMBL document CHEMBL3994600, “Anthenosides L-U, Steroidal Glycosides with Unusual Structural Features from the Starfish Anthenea aspera” (J Nat Prod, 2016):

Key:
[1] = test system: RAW264.7; assay: Cytotoxicity against mouse RAW264.7 cells assessed as reduction in cell viability by MTT assay; format: cell-based
In short: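 Macrophages (ATCC) grown in DMEM with 10% FBS at 37 °C, humidified 5% CO2. Viability by standard MTT method; at least triplicate, mean ± SD.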

[2] = test system: Ehrlich; assay: Cytotoxicity against mouse Ehrlich carcinoma cells assessed as reduction in cell viability by MTT assay; format: cell-based
In short: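 Ehrlich ascites carcinoma (tetraploid strain) grown in the peritoneal cavity of 18–20 g CD-1 mice. Cells harvested 7−10 days after inoculation, washed twice in PBS pH 7.4 (450g, 5 min), resuspended in serum-free RPMI-1640 at about (1−2) × 10^6 cells/mL. Standard MTT viability read-out; at least triplicate, mean ± SD.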

[3] = test system: Splenocyte; assay: Cytotoxicity against Balb/c mouse splenocytes assessed as reduction in cell viability by MTT assay; format: cell-based
In short: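 BALB/C spleen homogenized in PBS pH 7.4, filtered through nylon voile, washed three times by centrifugation (450g, 5 min), resuspended in PBS at (2−5) × 10^6 cells/mL. Viability measured by standard MTT method; at least triplicate, mean ± SD.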

[4] = test system: Erythrocyte; assay: Hemolytic activity against CD-1 mouse erythrocytes after 1 hr by spectroscopic method; format: ADME, cell-based
In short: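 CD-1 mouse blood erythrocytes washed three times in PBS pH 7.4 (450g, 5 min), resuspended to OD700 1.5, kept on ice. Suspension mixed 9:1 with test solution at various concentrations, 37 °C for 1 h. Cells pelleted; supernatant hemoglobin read at 570 nm. Expressed as % hemolysis versus control; EC50 reported.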

[5] = test system: RAW264.7; assay: Induction of ROS generation in mouse RAW264.7 cells at 10 uM after 24 hrs by 2,7-dichlorodihydrofluorescein diacetate staining based fluorescence assay; format: cell-based; details: raw264.7, 24 h
[6] = test system: RAW264.7; assay: Immunomodulatory activity in mouse RAW264.7 cells assessed as inhibition of LPS-induced ROS level at 10 uM after 24 hrs by 2,7-dichlorodihydrofluorescein diacetate staining based fluorescence assay relative to control; format: functional; details: RAW264.7, 24 h
In short: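 Macrophages allowed to adhere 2 h at 37 °C, 5% CO2, then exposed to compounds at 10 μM for 24 h. In each experiment compounds were co-incubated with E. coli 055:B5 LPS (1.0 μg/mL). H2DCF-DA added (final 10 μM), 10 min at 37 °C. Fluorescence read at 485/518 nm; at least triplicate, mean ± SD, Student's t test (p < 0.05).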

Row | SMILES | Activity [1] | Activity [2] | Activity [3] | Activity [4] | Activity [5] | inhibition at 10 µM [6] [%]
1 | COC[C@@H](O)[C@@H]1O[C@@H](O[C@@H]2C3=C4C[C@@H](O[C@@H]5O[C@@H]([C@H](O)COC)[C@H](O)[C@H]5O)[C@H]([C@H](C)/C=C/[C@@H](C)C(C)C)[C@@]4(C)CC[C@@H]3[C@@]3(C)CC[C@@H](O)C[C@@H]3[C@@H]2O)[C@H](O)[C@H]1O | Non-Toxic | Non-Toxic | Non-Toxic | Non-Toxic | Non-Toxic | 
2 | C=C(CC[C@@H](C)[C@H]1[C@H](O[C@@H]2O[C@@H]([C@H](O)COC)[C@H](O)[C@H]2O)CC2=C3[C@@H](O[C@@H]4O[C@@H]([C@H](O)CO)[C@H](OC)[C@H]4O)[C@@H](O)[C@H]4C[C@H](O)CC[C@]4(C)[C@H]3CC[C@@]21C)C(C)C | Non-Toxic | Non-Toxic | Non-Toxic | Non-Toxic | Non-Toxic | 
3 | COC[C@@H](O)[C@@H]1O[C@@H](O[C@@H]2C3=C4C[C@@H](O[C@@H]5O[C@H](CO)[C@@H](O)[C@H](OC)[C@H]5O)[C@H]([C@H](C)/C=C/CC(C)C)[C@@]4(C)CC[C@@H]3[C@@]3(C)CC[C@@H](O)C[C@@H]3[C@@H]2O)[C@H](O)[C@H]1O | Non-Toxic | Non-Toxic | Non-Toxic | Non-Toxic | Non-Toxic | 
4 | CO[C@@H]1[C@@H](O)[C@H](O[C@@H]2CC3=C4[C@@H](O)[C@@H](O)[C@H]5C[C@H](O)CC[C@]5(C)[C@H]4CC[C@]3(C)[C@H]2[C@H](C)/C=C/[C@@H](C)C(C)C)O[C@H](CO)[C@H]1O | Non-Toxic | Non-Toxic | Non-Toxic | Non-Toxic | Non-Toxic | 24
5 | CO[C@@H]1[C@@H](O)[C@H](O[C@@H]2CC3=C4[C@@H](O)[C@@H](O)[C@H]5C[C@H](O)CC[C@]5(C)[C@H]4CC[C@]3(C)[C@H]2[C@H](C)/C=C/[C@@H](C)C(C)C)O[C@H]1[C@H](O)CO | Non-Toxic | Non-Toxic | Non-Toxic | Non-Toxic | Non-Toxic | 
6 | CO[C@@H]1[C@@H](O)[C@H](O[C@@H]2CC3=C4[C@@H](O)[C@@H](O)[C@H]5C[C@H](O)CC[C@]5(C)[C@H]4CC[C@]3(C)[C@H]2[C@H](C)/C=C/C(C)C)O[C@H](CO)[C@H]1O | Non-Toxic | Non-Toxic | Non-Toxic | Non-Toxic | Non-Toxic | 
7 | COC[C@@H](O)[C@@H]1O[C@@H](O[C@@H]2CC3=C4[C@@H](O)[C@@H](O)[C@H]5C[C@H](O)CC[C@]5(C)[C@H]4CC[C@]3(C)[C@H]2[C@H](C)/C=C/[C@@H](C)C(C)C)[C@H](O)[C@H]1O | Non-Toxic | Non-Toxic | Non-Toxic | Non-Toxic | Non-Toxic | 
8 | COC[C@@H](O)[C@@H]1O[C@@H](O[C@@H]2C3=C4C[C@@H](O[C@@H]5O[C@H](CO)[C@@H](O)[C@H](OC)[C@H]5O)[C@H]([C@H](C)CCCC(C)C)[C@@]4(C)CC[C@@H]3[C@@]3(C)CC[C@@H](O)C[C@@H]3[C@@H]2O)[C@H](O)[C@H]1O | Non-Toxic | Non-Toxic | Non-Toxic | Non-Toxic | Non-Toxic | 
